Measurements: ChEMBL document CHEMBL1671775, “Synthesis, anticancer activity, and iron affinity of the Actinoplanes metabolite 7,8-dihydroxy-1-methylnaphtho[2,3-c]furan-4,9-dione” (Bioorg Med Chem, 2011)

What was measured:
Format in all cases: functional, cell-based
[1] = Cytotoxicity against human 518A2 cells after 72 hrs by MTT assay; settings: 518A2, 72 h
Summary of the method: (§1)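 518A2 cells and foreskin fibroblasts were grown in DMEM with 10% FCS, seeded at 5 × 10^4/mL and cultured 24 h. Cells were then exposed to compound for 72 h. MTT was added to a final 0.05% for 2 h. Medium was discarded, and formazan was dissolved in DMSO/10% SDS/0.6% acetic acid. A570 was read against A630 background. IC50 was taken from concentration–response curves versus untreated controls; four independent experiments.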

[2] = Cytotoxicity against human MCF7/Topo cells after 72 hrs by MTT assay
Summary of the method: (§2)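 Cells were seeded at 5 × 10^4/mL and cultured 24 h, then exposed to compound for 72 h. KB-V1/Vbl cells were grown in DMEM with 10% FCS and MCF-7/Top cells in EMEM with 5% FCS, pyruvate and NaHCO3. MTT was added to a final 0.1% for 2 h. Medium was discarded, and formazan was dissolved in DMSO/SDS/acetic acid. A570 was read against A630 background. IC50 was taken from concentration–response curves versus untreated controls; four independent experiments.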

HFF = assay: Cytotoxicity against human HFF after 72 hrs by MTT assay; summary of the method: as §1
[3] = Cytotoxicity against human KB-V1/Vbl cells after 72 hrs by MTT assay; summary of the method: as §2
HT-29 = assay: Cytotoxicity against human HT-29 cells after 72 hrs by MTT assay; settings: HT-29, 72 h
HL-60 = assay: Cytotoxicity against human HL60 cells after 72 hrs by MTT assay; settings: HL-60, 72 h
Summary of the method: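 HL-60 cells were grown in RPMI 1640 with 10% FCS at 37 °C and 5% CO2, seeded at 5 × 10^5/mL and cultured 24 h. Cells were then exposed to compound for 72 h. MTT was added to a final 0.05% for 2 h, and formazan was dissolved in DMSO with 10% SDS and 0.6% acetic acid. A570 was read against A630 background. IC50 was taken from concentration–response curves relative to untreated controls; quadruplicate, four independent experiments.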

Structure (SMILES)	IC50 [1] [µM]	IC50 [2] [µM]	IC50 (HFF) [µM]	IC50 [3] [µM]	IC50 (HT-29) [µM]	IC50 (HL-60) [µM]
COc1ccc2c(c1O)C(=O)c1c(coc1C)C2=O	> 100	16	31	51	31	18
Cc1occ2c1C(=O)c1c(ccc(O)c1O)C2=O	84	> 100	69	86	70	89
CC1=CC(=O)C(C(C)C)=CC1=O [THYMOQUINONE]	28	27	33	32	47	28
